{"data": "Assay results collected from several papers", "ALK C1156Y": "ALK tyrosine kinase receptor (ALK, Homo sapiens, UniProt Q9UM73, C1156Y)", "ALK": "ALK tyrosine kinase receptor (ALK, Homo sapiens, UniProt Q9UM73)", "ALK L1196M": "ALK tyrosine kinase receptor (ALK, Homo sapiens, UniProt Q9UM73, L1196M)"}
{"Structure (SMILES)": "CCCCC(=O)Nc1ccc(-c2ccc3ncn(CCC)c(=O)c3c2)cn1", "target": "ALK C1156Y", "observed": "binding", "technique": "competition with immobilised ligand", "concentration": "0.5 µM", "quantity": "remaining binding", "value": "100%"}
{"Structure (SMILES)": "CNC(=O)c1ccccc1Nc1nc(Nc2ccc(CO)cc2)ncc1Cl", "target": "ALK", "observed": "enzyme activity", "mode": "inhibitor", "technique": "radiometric", "concentration": "1 µM", "quantity": "remaining activity", "value": "1.07%"}
{"Structure (SMILES)": "CO[C@@H]1[C@H](N(C)C(=O)c2ccccc2)C[C@H]2O[C@]1(C)n1c3ccccc3c3c4c(c5c6ccccc6n2c5c31)C(=O)NC4", "target": "ALK", "observed": "enzyme activity", "mode": "inhibitor", "concentration": "1 µM", "quantity": "inhibition", "value": "54%"}
{"Structure (SMILES)": "COc1ccc2[nH]c3c4[nH]c5ccc(OC)cc5c4c4c(c3c2c1)C(=O)NC4=O", "target": "ALK L1196M", "observed": "binding", "concentration": "1 µM", "quantity": "remaining binding", "value": "70%"}
{"Structure (SMILES)": "C=CC(=O)N1CCC([C@@H]2CCNc3c(C(N)=O)c(-c4ccc(Oc5ccccc5)cc4)nn32)CC1", "target": "ALK L1196M", "observed": "cell-free assay", "concentration": "1 µM", "quantity": "inhibition", "value": "19%"}
{"Structure (SMILES)": "CN1CCN(C(=O)c2ccc(NC(=O)Nc3ccc(N(C)c4ccnc(Nc5ccc(CS(C)(=O)=O)cc5)n4)cc3)cc2)CC1", "target": "ALK L1196M", "observed": "binding", "concentration": "1 µM", "quantity": "remaining binding", "value": "83%"}
{"Structure (SMILES)": "C1=C/COCc2cc(ccc2OCCN2CCCC2)Nc2nccc(n2)-c2cccc(c2)COC/1", "target": "ALK", "observed": "binding", "concentration": "0.1 µM", "quantity": "remaining binding", "value": "73%"}
{"Structure (SMILES)": "C#Cc1cnc(Nc2ccc(CO)nc2)nc1Nc1ccccc1S(C)(=O)=NC#N (stereo not shown)", "target": "ALK", "observed": "enzyme activity", "mode": "inhibitor", "technique": "radiometric", "concentration": "1 µM", "quantity": "remaining activity", "value": "18.9%"}
{"Structure (SMILES)": "Cc1ccc(NC(=O)c2ccnc(C(F)(F)F)c2)cc1-c1cc(OCCO)nc(N2CCOCC2)c1", "target": "ALK", "observed": "binding", "concentration": "1 µM", "quantity": "remaining binding", "value": "89%"}
{"Structure (SMILES)": "CS(=O)(=NC#N)c1ccccc1Nc1nc(Nc2ccnc(CO)c2)ncc1Cl (stereo not shown)", "target": "ALK", "observed": "enzyme activity", "mode": "inhibitor", "technique": "radiometric", "concentration": "1 µM", "quantity": "remaining activity", "value": "36.7%"}
{"Structure (SMILES)": "CC#CC(=O)N1CCC[C@H]1c1nc(-c2ccc(C(=O)Nc3ccccn3)cc2)c2c(N)nccn12", "target": "ALK C1156Y", "observed": "enzyme activity", "mode": "inhibitor", "concentration": "1 µM", "quantity": "inhibition", "value": "0%"}
{"Structure (SMILES)": "CS(=O)(=NC#N)c1ccccc1Nc1nc(Nc2ccc(CO)nc2)ncc1Cl (stereo not shown)", "target": "ALK", "observed": "enzyme activity", "mode": "inhibitor", "technique": "radiometric", "concentration": "1 µM", "quantity": "remaining activity", "value": "23.4%"}
{"Structure (SMILES)": "C[C@H]1CC[C@H](n2c3cnccc3c3cnc(Nc4ccc5c(n4)CCN(C(=O)CO)C5)nc32)CC1", "target": "ALK", "observed": "binding", "concentration": "1 µM", "quantity": "remaining binding", "value": "84%"}
